Source: ChEMBL document CHEMBL4368872, “Synthesis and anticonvulsant activity of phenoxyacetyl derivatives of amines, including aminoalkanols and amino acids” (Medchemcomm, 2018)
The source made the active and inactive calls.

Columns and labels:
[1] = test system: Rattus norvegicus; assay: Anticonvulsant activity in hippocampal kindling Sprague-Dawley rat model assessed as after discharge time at 100 mg/kg, ip administered as single dose measured immediately; type: functional
In short: (§1)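 Rats implanted with a hippocampal electrode and kindled with suprathreshold trains (200 µA, 10 s, 50 Hz) every 30 min for 6 h on alternate days until fully kindled. One week later they received a single i.p. dose. Seizure score (Racine scale) and afterdischarge duration were recorded at 0–135 min and compared with the control stimulus given 15 min before dosing; each animal served as its own control. Values are mean ± SEM.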

[2] = test system: Rattus norvegicus; assay: Anticonvulsant activity in hippocampal kindling Sprague-Dawley rat model assessed as after discharge time at 50 mg/kg, ip administered as single dose measured after 45 mins; type: functional; in short: as §1
[3] = test system: Rattus norvegicus; assay: Anticonvulsant activity in hippocampal kindling Sprague-Dawley rat model assessed as after discharge time at 100 mg/kg, ip administered as single dose measured after 15 mins; type: functional; in short: as §1
[4] = test system: Mus musculus; assay: Anticonvulsant activity in CF-1 mouse model of maximal electroshock-induced seizure assessed as suppression of tonic hind limb extension at 110 mg/kg, ip measured at 0.25 hrs post dose; type: functional, organism-based
In short: (§2)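 Mice dosed i.p. and given maximal electroshock at 50 mA. Read-out is protection, reported as number protected / number tested at 0.25, 0.5, 1 and 4 h after dosing.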

[5] = test system: Rattus norvegicus; assay: Anticonvulsant activity in hippocampal kindling Sprague-Dawley rat model assessed as after discharge time at 50 mg/kg, ip administered as single dose measured after 135 mins; type: functional; in short: as §1
[6] = test system: Rattus norvegicus; assay: Anticonvulsant activity in hippocampal kindling Sprague-Dawley rat model assessed as after discharge time at 100 mg/kg, ip administered as single dose measured after 75 mins; type: functional; in short: as §1
[7] = test system: Mus musculus; assay: Anticonvulsant activity in ip dosed CF-1 mouse model of maximal electroshock-induced seizure assessed as suppression of tonic hind limb extension; type: functional; details: CF-1, ip
[8] = Protection index, ratio of TD50 for neurotoxicity in po dosed Sprague-Dawley rat to ED50 for anticonvulsant activity in Sprague-Dawley rat model of maximal electroshock-induced seizure; type: toxicity, organism-based; details: in vivo, read-out: Ratio TD50/ED50
In short: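 The rat p.o. protective index is TD50 (rotarod) / ED50 (MES, 150 mA). Both values were calculated by probit analysis.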

[9] = test system: Rattus norvegicus; assay: Anticonvulsant activity in hippocampal kindling Sprague-Dawley rat model assessed as after discharge time at 50 mg/kg, ip administered as single dose measured after 105 mins; type: functional; in short: as §1
[10] = test system: Rattus norvegicus; assay: Anticonvulsant activity in hippocampal kindling Sprague-Dawley rat model assessed as after discharge time at 100 mg/kg, ip administered as single dose measured after 105 mins; type: functional; in short: as §1
[11] = Neurotoxicity in CF-1 mouse at 220 mg/kg, ip measured after 1 hr by rotarod test; type: toxicity, organism-based; details: in vivo
In short: (§3)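 Mice dosed i.p. were placed on a 1 in. knurled rod turning at 6 rpm. Toxicity was scored as failure to keep balance for at least 1 min, i.e. falling off three or more times. Results are reported as animals showing toxicity / animals tested at each time point.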

[12] = Protection index, ratio of TD50 for neurotoxicity in ip dosed CF-1 mouse to ED50 for anticonvulsant activity in CF-1 mouse model of maximal electroshock-induced seizure; type: toxicity, organism-based; details: in vivo, read-out: Ratio TD50/ED50
[13] = test system: Rattus norvegicus; assay: Anticonvulsant activity in hippocampal kindling Sprague-Dawley rat model assessed as after discharge time at 50 mg/kg, ip administered as single dose measured after 75 mins; type: functional; in short: as §1
[14] = test system: Astrocyte; assay: Cytotoxicity against human astrocytes at 10 to 200 uM after 24 hrs by MTT assay; type: cell-based
In short: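 Human astrocytes derived from iPSCs via neural stem cells (7 days neural induction, then 17 days in astrocyte growth medium; GFAP-confirmed). Cells seeded at 1×10^4 per well in 1% FBS medium the day before, then exposed to 10–200 µM for 24 h with vehicle controls. MTT added for 4 h at 37 °C, formazan dissolved, OD read at 570 nm.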

[15] = test system: Mus musculus; assay: Anticonvulsant activity in ip dosed CF-1 mouse model of maximal electroshock-induced seizure assessed as time required for suppression of tonic hind limb extension; type: functional
[16] = test system: Rattus norvegicus; assay: Anticonvulsant activity in hippocampal kindling Sprague-Dawley rat model assessed as after discharge time at 100 mg/kg, ip administered as single dose measured after 45 mins; type: functional; in short: as §1
[17] = test system: Mus musculus; assay: Anticonvulsant activity in CF-1 mouse model of maximal electroshock-induced seizure assessed as suppression of tonic hind limb extension at 110 mg/kg, ip measured at 0.5 hrs post dose; type: functional, organism-based; in short: as §2
[18] = Neurotoxicity in CF-1 mouse at 220 mg/kg, ip measured after 0.25 hrs by rotarod test; type: toxicity, organism-based; details: in vivo; in short: as §3
[19] = Neurotoxicity in po dosed Sprague-Dawley rat by rotarod test; type: toxicity, organism-based; details: in vivo
In short: (§4)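 Rat neurotoxicity after i.p. or p.o. dosing was scored as animals impaired / animals tested at each time point. For p.o. dosing, TD50 was obtained by probit analysis.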

[20] = Neurotoxicity in Sprague-Dawley rat at 300 mg/kg, ip measured after 2 hrs by rotarod test; type: toxicity, organism-based; details: in vivo; in short: as §4
[21] = test system: Astrocyte; assay: Cytotoxicity against mouse astrocytes assessed as effect on cell proliferation at 10 to 200 uM after 72 hrs by crystal violet staining based spectrophotometric method
In short: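 Proliferation in mouse astrocyte line: 1×10^4 cells per well, exposed 24 h after seeding to 10–200 µM for 72 h. Fixed in 3.7% formaldehyde, stained 10 min with 0.01% crystal violet, dye eluted with methanolic citric acid/sodium citrate, OD at 540 nm.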

[22] = test system: Rattus norvegicus; assay: Anticonvulsant activity in hippocampal kindling Sprague-Dawley rat model assessed as after discharge time at 50 mg/kg, ip administered as single dose measured after 15 mins; type: functional; in short: as §1
[23] = Neurotoxicity in Sprague-Dawley rat at 100 mg/kg, ip measured after 4 hrs by rotarod test; type: toxicity, organism-based; details: in vivo; in short: as §4
[24] = Neurotoxicity in ip dosed CF-1 mouse by rotarod test; type: toxicity, organism-based; details: in vivo; in short: as §3
[25] = Neurotoxicity in Sprague-Dawley rat at 50 mg/kg, ip administered as single dose measured after 0.25 hrs by rotarod test; type: toxicity, organism-based; details: in vivo; in short: as §4
[26] = Neurotoxicity in Sprague-Dawley rat at 300 mg/kg, ip measured after 4 hrs by rotarod test; type: toxicity, organism-based; details: in vivo; in short: as §4
[27] = test system: Mus musculus; assay: Anticonvulsant activity in CF-1 mouse model of maximal electroshock-induced seizure assessed as suppression of tonic hind limb extension at 110 mg/kg, ip measured at 4 hrs post dose; type: functional, organism-based; in short: as §2
[28] = Neurotoxicity in Sprague-Dawley rat assessed as abnormal behavior at 100 mg/kg, ip administered as single dose measured after 0.25 hrs by rotarod test; type: toxicity, organism-based; details: in vivo; in short: as §4
[29] = test system: Rattus norvegicus; assay: Anticonvulsant activity in Sprague-Dawley rat model of maximal electroshock-induced seizure assessed as suppression of tonic hind limb extension at 30 mg/kg, po measured at 4 hrs post dose; type: functional, organism-based
In short: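 Rats given 30 mg/kg p.o. and tested by maximal electroshock at 150 mA. Scored as number protected / number tested (4 per group) at 0.25, 0.5, 1, 2 and 4 h after dosing.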

[30] = Neurotoxicity in CF-1 mouse at 300 mg/kg, ip measured after 0.5 hrs by rotarod test; type: toxicity, organism-based; details: in vivo; in short: as §3
[31] = Neurotoxicity in Sprague-Dawley rat at 100 mg/kg, ip measured after 0.25 hrs by rotarod test; type: toxicity, organism-based; details: in vivo; in short: as §4

`Cc1cccc(C)c1OCC(=O)N[C@H](C)CO` gave a Time [1] of 68 s, a Time [2] of 73 s and a Time [3] of 48 s. The Activity [4] was “Active”, the Time [5] was 72 s and the Time [6] was 80 s. For the same molecule, the ED50 [7] was 97.9 mg/kg, the selectivity ratio [8] was over 41.6 and the Time [9] was 77 s. The Time [10] was 77 s, the Activity [11] was “Non-Toxic” and the selectivity ratio [12] was 1.43. For the same molecule, the Time [13] was 75 s, the Activity [14] was “Non-Toxic” and the Time [15] was 0.25 h. For the same molecule, the Time [16] was 86 s, the Activity [17] was “inactive” and the Activity [18] was “Toxic”. The TD50 [19] was over 500 mg/kg, the Activity [20] was “Toxic” and the Activity [21] was “Non-Toxic”. For the same molecule, the Time [22] was 71 s, the Activity [23] was “Non-Toxic” and the TD50 [24] was 140 mg/kg. The Activity [25] was “Non-Toxic”, the Activity [26] was “Toxic” and the Activity [27] was “inactive”. For the same molecule, the Activity [28] was “Toxic”.

In the case of `CCC(O)CNC(=O)COc1c(C)cccc1C` (stereo unspecified), the Activity [29] is reported as “inactive”, the Activity [30] is reported as “Toxic” and the Activity [31] is reported as “Active”.
